Measurements published in ChEMBL document CHEMBL1125643, “N-(5-fluorobenzothiazol-2-yl)-2-guanidinothiazole-4-carboxamide. A novel, systemically active antitumor agent effective against 3LL Lewis lung carcinoma” (J Med Chem, 1991).
Where “and” joins values, the source holds several entries; their conditions need not be identical. Equal values may be shown once.

What was measured:
[1] = test system: Mus sp.; experiment: In vivo activity measured against 3LL metastasis in BDF1 mice after ip administration at 50 mg/kg dose, dosing on days 3-6 after tumor challenge; assay type: functional; settings: route intraperitoneal
[2] = test system: Mus sp.; experiment: In vivo activity measured against 3LL metastasis in BDF1 mice after ip administration at 200 mg/kg dose, dosing on days 2-4 after tumor challenge; assay type: functional; settings: route intraperitoneal
[3] = test system: Mus sp.; experiment: In vivo activity measured against 3LL metastasis in BDF1 mice after ip administration at 25 mg/kg dose, dosing on days 2-4 after tumor challenge; assay type: functional; settings: route intraperitoneal
[4] = Drug related lethality is percent animals in treated groups dying prior to first tumor related death in untreated groups measured in BDF1 mice after ip administration at 25 mg/kg dose 2-4 days after tumor challenge; assay type: toxicity, organism-based; design: dose 25 mg/kg, route intraperitoneal; settings: BDF1, mus sp., in vivo, read-out: Lethality
[5] = Drug related lethality is percent animals in treated groups dying prior to first tumor related death in untreated groups measured in BDF1 mice after ip administration at 100 mg/kg dose 2-4 days after tumor challenge; assay type: toxicity, organism-based; design: dose 100 mg/kg, route intraperitoneal; settings: BDF1, mus sp., in vivo, read-out: Lethality
[6] = Drug related lethality is percent animals in treated groups dying prior to first tumor related death in untreated groups measured in BDF1 mice after ip administration at 50 mg/kg dose 2-4 days after tumor challenge; assay type: toxicity, organism-based; design: dose 50 mg/kg, route intraperitoneal; settings: BDF1, mus sp., in vivo, read-out: Lethality
[7] = test system: Mus sp.; experiment: In vivo activity measured against 3LL metastasis in BDF1 mice after ip administration at 50 mg/kg dose, dosing on days 2-4 after tumor challenge; assay type: functional; settings: route intraperitoneal
[8] = Drug related lethality is percent animals in treated groups dying prior to first tumor related death in untreated groups measured in BDF1 mice after ip administration at 200 mg/kg dose 2-4 days after tumor challenge; assay type: toxicity, organism-based; design: dose 200 mg/kg, route intraperitoneal; settings: BDF1, mus sp., in vivo, read-out: Lethality
[9] = test system: Mus sp.; experiment: In vivo activity measured against 3LL metastasis in BDF1 mice after ip administration at 100 mg/kg dose, dosing on days 2-4 after tumor challenge; assay type: functional; settings: route intraperitoneal
[10] = test system: Mus sp.; experiment: In vivo activity measured against 3LL metastasis in BDF1 mice after ip administration at 100 mg/kg dose, dosing on days 3-6 after tumor challenge; assay type: functional; settings: route intraperitoneal
[11] = Drug related lethality is percent animals in treated groups dying prior to first tumor related death in untreated groups measured in BDF1 mice after ip administration at 100 mg/kg dose 3-6 days after tumor challenge; assay type: toxicity, organism-based; design: dose 100 mg/kg, route intraperitoneal; settings: BDF1, mus sp., in vivo, read-out: Lethality
[12] = Drug related lethality is percent animals in treated groups dying prior to first tumor related death in untreated groups measured in BDF1 mice after ip administration at 400 mg/kg dose days 3 after tumor challenge; settings: BDF1, mus sp., in vivo
[13] = Drug related lethality is percent animals in treated groups dying prior to first tumor related death in untreated groups measured in BDF1 mice after ip administration at 300 mg/kg dose days 3 after tumor challenge; settings: BDF1, mus sp., in vivo
[14] = test system: Mus sp.; experiment: In vivo activity measured against 3LL metastasis in BDF1 mice after ip administration at 5 mg/kg dose, dosing on days 3 after tumor challenge; assay type: functional, organism-based; design: dose 5 mg/kg
[15] = test system: Mus sp.; experiment: In vivo activity measured against 3LL metastasis in BDF1 mice after ip administration at 10 mg/kg dose, dosing on days 3 after tumor challenge; assay type: functional, organism-based; design: dose 10 mg/kg
[16] = test system: Mus sp.; experiment: In vivo activity measured against 3LL metastasis in BDF1 mice after ip administration at 50 mg/kg dose, dosing on days 2-8 after tumor challenge; assay type: functional; settings: route intraperitoneal
In short: (§1)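 Female BDF1 mice (18–20 g) given 6×10^5 log-phase 3LL cells iv via tail vein in 0.20 mL RPMI 1640, randomized, 7 per group. Drug freshly dissolved in DMSO (20% of final volume) and diluted with sterile saline to a fine suspension. Dosed 200 μL ip or po, 8 treatments from day 2. Survival monitored daily. %T/C = MST treated/MST control × 100, given as mean (s.e.) over repeat experiments.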

[17] = test system: Mus sp.; experiment: In vivo activity measured against 3LL metastasis in BDF1 mice after ip administration at 12.5 mg/kg dose, dosing on days 2-8 after tumor challenge; assay type: functional; settings: route intraperitoneal; in short: as §1
[18] = Drug related lethality is percent animals in treated groups dying prior to first tumor related death in untreated groups measured in BDF1 mice after ip administration at 50 mg/kg dose; assay type: toxicity, organism-based; design: dose 50 mg/kg, route intraperitoneal; settings: BDF1, mus sp., in vivo, read-out: Lethality
In short: (§2)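 Female BDF1 mice (18–20 g) were implanted in the lateral tail vein with 6×10^5 log-phase 3LL cells in 0.20 mL RPMI 1640 and then randomized, seven per group. Drug was dissolved in DMSO (20% of final volume) and diluted with sterile saline to a fine suspension. Mice received 200 μL ip daily from day 2 to day 9 (8 treatments) and were monitored daily. Lethality counted deaths before the first tumor-related control death.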

[19] = Drug related lethality is percent animals in treated groups dying prior to first tumor related death in untreated groups measured in BDF1 mice after ip administration at 6.25 mg/kg dose; assay type: toxicity, organism-based; design: dose 6.25 mg/kg, route intraperitoneal; settings: BDF1, mus sp., in vivo, read-out: Lethality; in short: as §2
[20] = test system: Mus sp.; experiment: In vivo activity measured against 3LL metastasis in BDF1 mice after ip administration at 25 mg/kg dose, dosing on days 2-8 after tumor challenge; assay type: functional; settings: route intraperitoneal; in short: as §1
[21] = Drug related lethality is percent animals in treated groups dying prior to first tumor related death in untreated groups measured in BDF1 mice after ip administration at 200 mg/kg dose; assay type: toxicity, organism-based; design: dose 200 mg/kg, route intraperitoneal; settings: BDF1, mus sp., in vivo, read-out: Lethality; in short: as §2
[22] = test system: Mus sp.; experiment: In vivo activity was measured against 3LL metastasis in BDF1 mice after po administration at 100 mg/kg dose, dosing on days 2-8 after tumor challenge; assay type: functional; in short: as §1
[23] = Drug related lethality is percent animals in treated groups dying prior to first tumor related death in untreated groups measured in BDF1 mice after po administration at 100 mg/kg dose; assay type: toxicity, organism-based; design: dose 100 mg/kg, route oral; settings: BDF1, mus sp., in vivo, read-out: Lethality
In short: (§3)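 Female BDF1 mice (18–20 g) were implanted in the tail vein with 6×10^5 3LL cells in 0.20 mL RPMI 1640, seven per group. Drug was dissolved in DMSO (20% final) and diluted with saline to a fine suspension. Mice were dosed orally, 200 μL, from day 2 to day 9 (8 treatments). Lethality is the percentage of treated mice dying before the first tumor-related death among untreated controls.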

[24] = Drug related lethality is percent animals in treated groups dying prior to first tumor related death in untreated groups measured in BDF1 mice after ip administration at 400 mg/kg dose; assay type: toxicity, organism-based; design: dose 400 mg/kg, route intraperitoneal; settings: BDF1, mus sp., in vivo, read-out: Lethality; in short: as §2
[25] = Drug related lethality is percent animals in treated groups dying prior to first tumor related death in untreated groups measured in BDF1 mice after ip administration at 25 mg/kg dose; assay type: toxicity, organism-based; design: dose 25 mg/kg, route intraperitoneal; settings: BDF1, mus sp., in vivo, read-out: Lethality; in short: as §2
[26] = test system: Mus sp.; experiment: In vivo activity measured against 3LL metastasis in BDF1 mice after ip administration at 6.25 mg/kg dose, dosing on days 2-8 after tumor challenge; assay type: functional; settings: route intraperitoneal; in short: as §1
[27] = Drug related lethality is percent animals in treated groups dying prior to first tumor related death in untreated groups measured in BDF1 mice after ip administration at 100 mg/kg dose; assay type: toxicity, organism-based; design: dose 100 mg/kg, route intraperitoneal; settings: BDF1, mus sp., in vivo, read-out: Lethality; in short: as §2
[28] = test system: Mus sp.; experiment: In vivo activity measured against 3LL metastasis in BDF1 mice after po administration at 50 mg/kg dose, dosing on days 2-8 after tumor challenge; assay type: functional; in short: as §1
[29] = test system: Mus sp.; experiment: In vivo activity measured against 3LL metastasis in BDF1 mice after po administration at 200 mg/kg dose, dosing on days 2-8 after tumor challenge; assay type: functional; in short: as §1
[30] = Drug related lethality is percent animals in treated groups dying prior to first tumor related death in untreated groups measured in BDF1 mice after po administration at 50 mg/kg dose; assay type: toxicity, organism-based; design: dose 50 mg/kg, route oral; settings: BDF1, mus sp., in vivo, read-out: Lethality; in short: as §3
[31] = test system: Mus sp.; experiment: In vivo activity measured against 3LL metastasis in BDF1 mice after ip administration at 100 mg/kg dose, dosing on days 2-8 after tumor challenge; assay type: functional; settings: route intraperitoneal; in short: as §1
[32] = test system: Mus sp.; experiment: In vivo activity measured against 3LL metastasis in BDF1 mice after po administration at 25 mg/kg dose, dosing on days 2-8 after tumor challenge; assay type: functional; in short: as §1
[33] = Drug related lethality is percent animals in treated groups dying prior to first tumor related death in untreated groups measured in BDF1 mice after po administration at 200 mg/kg dose; assay type: toxicity, organism-based; design: dose 200 mg/kg, route oral; settings: BDF1, mus sp., in vivo, read-out: Lethality; in short: as §3
[34] = Drug related lethality is percent animals in treated groups dying prior to first tumor related death in untreated groups measured in BDF1 mice after ip administration at 12.5 mg/kg dose; assay type: toxicity, organism-based; design: dose 12.5 mg/kg, route intraperitoneal; settings: BDF1, mus sp., in vivo, read-out: Lethality; in short: as §2
[35] = test system: Mus sp.; experiment: In vivo activity measured against 3LL metastasis in BDF1 mice after ip administration at 200 mg/kg dose, dosing on days 2-8 after tumor challenge; assay type: functional; settings: route intraperitoneal; in short: as §1
[36] = Drug related lethality is percent animals in treated groups dying prior to first tumor related death in untreated groups measured in BDF1 mice after po administration at 25 mg/kg dose; assay type: toxicity, organism-based; design: dose 25 mg/kg, route oral; settings: BDF1, mus sp., in vivo, read-out: Lethality; in short: as §3
[37] = Drug related lethality is percent animals in treated groups dying prior to first tumor related death in untreated groups measured in BDF1 mice after po administration at 12.5 mg/kg dose; assay type: toxicity, organism-based; design: dose 12.5 mg/kg, route oral; settings: BDF1, mus sp., in vivo, read-out: Lethality; in short: as §3
[38] = Drug related lethality is percent animals in treated groups dying prior to first tumor related death in untreated groups measured in BDF1 mice after po administration at 400 mg/kg dose; assay type: toxicity, organism-based; design: dose 400 mg/kg, route oral; settings: BDF1, mus sp., in vivo, read-out: Lethality; in short: as §3

Molecule `O=c1[nH]cc(F)c(=O)[nH]1` [FLUOROURACIL] has a T/C [1] of 109%, a T/C [2] of 141% and a T/C [3] of 114%. For the same molecule, the mortality [4] was 0%, the mortality [5] was 0% and the mortality [6] was 0%. The T/C [7] was 118%, the mortality [8] was 28% and the T/C [9] was 127%. For the same molecule, the T/C [10] was 125% and the mortality [11] was 14%.
`O=P1(N(CCCl)CCCl)NCCCO1` (stereo not drawn) [CYCLOPHOSPHAMIDE ANHYDROUS] showed a mortality [12] of 14% and a mortality [13] of 0%.
CISPLATIN showed a T/C [14] of 112% and a T/C [15] of 116%.
`N=C(N)Nc1nc(C(=O)Nc2nc3cc(F)ccc3s2)cs1` showed a T/C [16] of 153%, a T/C [17] of 149.3% and a mortality [18] of 0.43%. It also gave a mortality [19] of 0%, a T/C [20] of 153.8% and a mortality [21] of 14.3%. The T/C [22] was 157.7%, the mortality [23] was 5.7% and the mortality [24] was 42.9%. It also gave a mortality [25] of 0%, a T/C [26] of 112.7% and a mortality [27] of 0%. The T/C [28] was 140.4%, the T/C [29] was 119% and 150.3% and the mortality [30] was 2%. The T/C [31] was 160.7%, the T/C [32] was 127% and the mortality [33] was 22.7%. For the same molecule, the mortality [34] was 0%, the T/C [35] was 179.7% and the mortality [36] was 1.78%. For the same molecule, the mortality [37] was 0% and the mortality [38] was 45.7%.
